Bioassay records deposited in PubChem BioAssay by several laboratories.
AI-2 QS mod = Vibrio harveyi AI-2 quorum sensing modulators, primary screen, JMH597 strain, luminescence/OD600 ratio; activity change, % at 7.5 µM; Vibrio harveyi JMH597 AI-2 luminescence/OD600 ratio, 9 h; active compounds read low; strain lacks LuxN and CqsS sensors; 0 = neutral-control median; 300,000 compounds, 0.4% hits; in the data active means activity change below about -75%, passing the limit was not always enough;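 further: luminescence divided by OD600 gain over 9 h not by final OD600 alone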
HKDC1 inh = HKDC1 hexokinase inhibitors, primary screen, biochemical, fluorescence, uHTS. 340,000 compounds, 0.16% hits. inhibition, % at 20 µM. recombinant HKDC1, G6PDH/diaphorase resazurin coupled fluorescence. Q2TB90;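 active means inhibition above about 35% when tested at 20 µM, limit read from the data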;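 further: plate controls were DMSO wells with enzyme for no effect and DMSO wells lacking enzyme for full effect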
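Material: recombinant HKDC1 hexokinase; Amount: HKDC1 at 5 µg/mL; Medium: Tris pH 8.0 buffer with MgCl2, Tween-20, BSA, BME; Schedule: 90 min reaction incubation at room temperature, dark; Technique: coupled resazurin fluorescence, excitation 525 nm, emission 613 nm.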
HDAC3 inhib = HDAC3 deacetylase inhibitors, primary screen, biochemical, fluorescence, cell-free homogeneous; inhibition, % at 8.3 µM; recombinant HDAC3, fluorogenic peptide/trypsin coupled; 320,000 compounds, 0.15% hits; AID 2718, 2010; Histone deacetylase 3 (Homo sapiens), O15379; in the data active means inhibition above about 26%, passing the limit was not always enough
ATG4B inhibitor = ATG4B protease inhibitors, primary screen, biochemical, fluorescence, uHTS. Cysteine protease ATG4B (Homo sapiens), Q9Y4P1. ATG4B cleavage of LC3-PLA2, NBD-HPC fluorescence, 1 h. inhibition, % at 8.33 µM. 340,000 compounds, 0.51% hits; in the data active means inhibition above about 40%
LANA-H2A inh = blockers of LANA interaction with H2A/H2B – biochemical, FP readout, HTS, primary screen. Protein LANA1 (Human herpesvirus 8 type P (isolate GK18)), Q9QR71. cell-free LANA-H2A/H2B peptide, fluorescence polarization. 320,000 compounds, 0.6% hits. inhibition, % (test concentration not listed); in the data active means inhibition mostly above about 10%, no sharp cut-off; inactive means mostly below about 6.7%
A1 inh = caspase 3/7 activation in MEF A1-2A-BIM cells, primary screen, A1 inhibitor project, cell-based, luminescence, HTS; Caspase-Glo 3/7 luminescence, 3 h; percent of clofoctol response, vehicle zero; caspase activation, % (test concentration not listed); 330,000 compounds, 0.066% hits; AID 2462, 2010;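 active means over half of replicate activation scores above 10%, or exactly half above 10 with the replicate mean above 10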
Numbers without * were called inactive; i = inactive; . = no result shown; + = active, no number. Sampled rows, rich in hits. Any-hit rate of the full collection: about 1.8%.

SMILES	AI-2 QS mod	HKDC1 inh	HDAC3 inhib	ATG4B inhibitor	LANA-H2A inh	A1 inh
O=[N+]([O-])c1ccc(Cl)c(Cl)c1Cl	.	0	-1	-2	24*	-1
Cc1cc(OCC(=O)NCc2ccncc2)c2c3c(c(=O)oc2c1)CCC3	21	0	-6	21	16*	1
CCOc1ccc(N2C(=O)/C(=C/c3ccco3)C(=O)NC2=S)cc1	11	81*	0	81*	6	0
Nc1ccccc1C(=O)OCCOc1ccccc1	.	-3	-8	0	-5	-7
Cc1cccc(-n2c(O)c(/C=C3/C(c4ccccc4)=Nc4ccccc43)c(=O)[nH]c2=O)c1	56	14	-2	4	86*	1
CC(C)c1ccccc1NC1=NCCCS1	-5	-2	-3	-13	2	1
COc1ccc(C(O)C(C)NC(C)C(O)c2ccc(OC)cc2)cc1 (stereo unspecified)	27	-6	-2	-4	-1	1
C=C(C)CSc1nnc([C@@H](N)Cc2ccccc2)o1	18	-2	-7	-1	2	0
N=C(N)c1c(O)n(C2CCCCC2)c(=O)n(C2CCCCC2)c1=O	-4	2	28*	6	0	0
COCc1cc(OC(=O)N(C)C)nc(-c2ccccc2)n1	-13	2	3	-6	-3	1
O=C(O)c1cccc2c1NC(c1cccc([N+](=O)[O-])c1)C1CC(Sc3ccccc3[N+](=O)[O-])C(Cl)C21 (stereo unspecified)	20	8	.	88*	.	.
Cc1ccccc1N1C(=O)/C(=C/c2ccco2)C(=O)NC1=S	10	.	1	.	26*	0
O=C1NC2C(O)C(O)C(O)C(O)C2c2cc3c(c(O)c21)OCO3 (stereo unspecified)	.	1	.	-2	.	.
CCN(CC)C(=O)c1ccc2c(c1)C1C(Cl)C(Sc3ccccc3[N+](=O)[O-])CC1C(C(=O)O)N2 (stereo unspecified)	53	12	6	13	4	1
Cc1ccc(C(C)C)c(OCC(=O)N2CCN(Cc3nc4cc([N+](=O)[O-])ccc4n3C)CC2)c1	15	-13	6	1	3	0
C=CC(=O)NCNC(=O)C=C	.	-3	2	1	10*	0
COc1ccc(-n2c(O)c(C=NCCCn3ccnc3)c(=O)[nH]c2=O)cc1	1	-8	1	11	2	0
O=C(O)c1ccc2c(c1)C1C(Cl)C(Sc3ccccc3[N+](=O)[O-])CC1C(c1cccc([N+](=O)[O-])c1)N2 (stereo unspecified)	.	9	.	48*	.	.
CCOC(=O)c1cn2nc(OP(=S)(OCC)OCC)cc2nc1C	15	0	3	1	-4	-1
CCOP(=S)(OCC)Oc1nc(Cl)c(Cl)cc1Cl	.	1	-6	-2	+	0
CC(C(=O)c1c[nH]c2ccccc12)N1CCSCC1 (stereo unspecified)	28	-1	-5	-6	23*	1
CC(C(=O)c1c[nH]c2ccccc12)N1CCOCC1 (stereo unspecified)	5	-4	1	1	0	0
Cc1ccc(-n2c(O)c(C=NCCCn3ccnc3)c(=O)[nH]c2=O)cc1	13	-3	-6	-3	13*	0
Cc1ccccc1-n1c(-c2ccoc2)nc2ccccc2c1=O	22	-5	-5	-13	i	0
Cc1c(NS(=O)(=O)c2ccccc2)ccc([N+](=O)[O-])c1Cl	.	2	.	8	.	.
N#Cc1ccccc1OCC(=O)N1CCN(CC(=O)Nc2ccc(F)cc2)CC1	.	-3	.	5	.	.
O=c1[nH]c(=O)n(Cc2ccc(F)cc2)c(O)c1/C=N/Nc1ccccc1	5	-3	1	-14	3	0
Cc1ccc2cc(CNCCc3ccccc3C)c(=O)[nH]c2c1	1	-5	-2	-3	1	0
